Reference: ChEMBL document CHEMBL1150157, “Five new steroidal saponins from Solanum chrysotrichum leaves and their antimycotic activity” (2002)
Values after ≈ are worked out from the molar mass of the structure shown.

How the values were obtained:
Type in all cases: functional
Trichophyton rubrum = assay: Antimicrobial activity against Trichophyton rubrum ATCC 28188 after 72 hrs by agar dilution method; settings: ATCC 28188, 72 h
In short: (§1)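 Dermatophytes maintained on potato dextrose agar at 27 °C. Assayed by agar dilution on Sabouraud glucose agar. Pure compounds in DMSO were serially diluted 2-fold (400–3.125 µg/mL) into the medium, with final DMSO ≤2%. Spots of 10^6 spores/mL (hemocytometer count) were applied with a 0.010 mL loop. Plates ran at 29 °C for 72 h, in triplicate. MIC was the lowest concentration with no visible growth.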

[1] = tested on: Trichophyton mentagrophytes; assay: Antimicrobial activity against Trichophyton mentagrophytes ATCC 28185 after 72 hrs by agar dilution method; settings: ATCC 28185, 72 h; in short: as §1
Candida albicans = assay: Antimicrobial activity against Candida albicans ATCC 10231 after 24 hrs by agar dilution method
In short: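 C. albicans kept on Sabouraud glucose agar, which also served as the assay medium. Pure compounds in DMSO were diluted 2-fold serially (400–3.125 µg/mL) into the agar, final DMSO ≤2%. An inoculum of 10^5 cells/mL (hemocytometer) was spotted with a 0.010 mL calibrated loop. Plates were held at 29 °C for 24 h, in triplicate. MIC was the lowest concentration inhibiting visible growth.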

Aspergillus niger = assay: Antimicrobial activity against Aspergillus niger ATCC 10335 after 48 hrs by agar dilution method; settings: ATCC 10335, 48 h
In short: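 A. niger maintained on potato dextrose agar at 27 °C. Tested by agar dilution on Sabouraud glucose agar with 2-fold serial DMSO dilutions of pure compounds (400–3.125 µg/mL) added to the medium, final DMSO ≤2%. Inoculum was 10^6 spores/mL, hemocytometer-counted, applied by 0.010 mL loop. Incubation at 29 °C for 48 h, in triplicate. MIC was the lowest concentration preventing visible growth.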

| Compound | MIC (Trichophyton rubrum) [µg/mL] | MIC [1] [µg/mL] | MIC (Candida albicans; ATCC 10231, 24 h) [µg/mL] | MIC (Aspergillus niger) [µg/mL] | MIC (Candida albicans) [µg/mL] |
| --- | --- | --- | --- | --- | --- |
| C[C@@H]1CC[C@@]2(OC1)O[C@H]1C[C@H]3[C@@H]4C[C@H](O[C@@H]5OC[C@@H](O)[C@H](O)[C@H]5O)[C@H]5C[C@@H](O)CC[C@]5(C)[C@H]4CC[C@]3(C)[C@H]1[C@@H]2C | 100 (≈ 177 µM) | 100 (≈ 177 µM) | 200 (≈ 354 µM) | > 400 | – |
| C[C@H]1CO[C@@]2(O[C@H]3C[C@H]4[C@@H]5C[C@H](O[C@@H]6O[C@H](C)[C@@H](O)[C@H](O[C@@H]7O[C@@H](C)[C@H](O)[C@@H](O)[C@H]7O)[C@H]6O)[C@H]6C[C@@H](O)CC[C@]6(C)[C@H]5CC[C@]4(C)[C@H]3[C@@H]2C)[C@@H](O)C1 | 200 (≈ 270 µM) | 200 (≈ 270 µM) | 200 (≈ 270 µM) | 200 (≈ 270 µM) | – |
| C[C@@H]1CC[C@@]2(OC1)O[C@H]1C[C@H]3[C@@H]4C[C@H](O[C@@H]5O[C@H](C)[C@@H](O)[C@H](O[C@@H]6OC[C@@H](O)[C@H](O)[C@H]6O)[C@H]5O)[C@H]5C[C@@H](O)CC[C@]5(C)[C@H]4CC[C@]3(C)[C@H]1[C@@H]2C | 12.5 (≈ 17.6 µM) | 12.5 (≈ 17.6 µM) | 200 (≈ 281 µM) | 100 (≈ 141 µM) | – |
| Clc1ccc(COC(Cn2ccnc2)c2ccc(Cl)cc2Cl)c(Cl)c1 (centres undefined) [MICONAZOLE] | 4 (≈ 9.61 µM) | 4 (≈ 9.61 µM) | – | 8 (≈ 19.2 µM) | – |
| C[C@@H]1CC[C@@]2(OC1)O[C@H]1C[C@H]3[C@@H]4C[C@H](O[C@@H]5O[C@H](C)[C@@H](O)[C@H](O[C@@H]6O[C@@H](C)[C@H](O)[C@@H](O)[C@H]6O)[C@H]5O)[C@H]5C[C@@H](O)CC[C@]5(C)[C@H]4CC[C@]3(C)[C@H]1[C@@H]2C | 50 (≈ 69 µM) | 200 (≈ 276 µM) | 200 (≈ 276 µM) | 400 (≈ 552 µM) | – |
| C[C@@H]1CC[C@@]2(OC1)O[C@H]1C[C@H]3[C@@H]4C[C@H](O[C@@H]5O[C@H](C)[C@@H](O)[C@H](O)[C@H]5O)[C@H]5C[C@@H](O)CC[C@]5(C)[C@H]4CC[C@]3(C)[C@H]1[C@@H]2C | 50 (≈ 86.4 µM) | 25 (≈ 43.2 µM) | 200 (≈ 346 µM) | > 400 | – |
| NYSTATIN | – | – | – | – | 8 |
